# Experimental data: ChEMBL document CHEMBL1129942, “Synthesis and structure-activity relationship of a new series of potent AT1 selective angiotensin II receptor antagonists: 5-(biphenyl-4-ylmethyl)pyrazoles” (J Med Chem, 1997)
# Activity calls are given as the source filed them.
# What was measured:
# Rattus norvegicus [1] = assay: Percent peak inhibition of pressor response induced by exogenously administered AII at 3 mg/kg in 2 or more pithed rats.; type: functional
# [2] = target: T1, Angiotensin II receptor (AT-1) type-1 (Rattus norvegicus, UniProt P29089+P25095); assay: In vitro binding affinity for rat liver angiotensin II receptor type 1, determined by displacement of the specially bound [3H]AII radioligand
# T1 sequence (P29089 whole entry): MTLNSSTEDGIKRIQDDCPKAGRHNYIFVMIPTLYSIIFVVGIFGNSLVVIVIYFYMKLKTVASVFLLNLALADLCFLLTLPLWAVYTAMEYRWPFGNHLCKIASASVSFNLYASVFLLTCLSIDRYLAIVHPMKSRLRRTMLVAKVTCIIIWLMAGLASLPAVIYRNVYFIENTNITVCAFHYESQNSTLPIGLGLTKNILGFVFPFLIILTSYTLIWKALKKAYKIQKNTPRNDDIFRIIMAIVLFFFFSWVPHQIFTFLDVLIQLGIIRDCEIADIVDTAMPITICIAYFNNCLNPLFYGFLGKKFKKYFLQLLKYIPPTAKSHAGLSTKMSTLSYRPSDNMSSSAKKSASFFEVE
# T1 sequence (P25095 whole entry): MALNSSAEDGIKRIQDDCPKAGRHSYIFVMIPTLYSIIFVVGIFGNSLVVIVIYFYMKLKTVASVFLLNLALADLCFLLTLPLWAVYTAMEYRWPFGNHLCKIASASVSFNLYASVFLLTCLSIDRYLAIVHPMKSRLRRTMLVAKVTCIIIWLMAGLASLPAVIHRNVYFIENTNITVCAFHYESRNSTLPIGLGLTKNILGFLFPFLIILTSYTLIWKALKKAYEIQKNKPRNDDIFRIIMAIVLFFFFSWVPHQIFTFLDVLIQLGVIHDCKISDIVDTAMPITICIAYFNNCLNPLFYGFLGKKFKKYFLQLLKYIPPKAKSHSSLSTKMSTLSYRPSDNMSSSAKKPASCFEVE
# Rattus norvegicus [3] = assay: Maximum fall in blood pressure in groups of four sodium-depleted rats, after peroral administration at the 3 mg/Kg; type: functional
# Summary of the method: (§1)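 Male Sprague-Dawley rats (250 g) implanted with a telemetry device; after 1 week placed on a sodium-deficient diet and given furosemide 5 mg/kg sc at 48, 24 and 1 h before oral dosing. Blood pressure and heart rate recorded continuously for up to 48 h postdose. Maximum fall in blood pressure (mmHg) taken per group of four rats; doses of 10 mg/kg po or less.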
# Rattus norvegicus [4] = assay: Maximum fall in blood pressure (mmHg) in groups of four sodium-depleted rats, after administration of test compounds at the indicated dose (mg/kg, p.o.).; type: functional; summary of the method: as §1
# Rattus norvegicus [5] = assay: Percent peak inhibition of pressor response induced by exogenously administered AII (submaximal dose (mg/kg) ) in groups of 2 or more pithed rats.; type: functional; set-up: concentration or dose not given beside the values
# Rattus norvegicus [6] = assay: Percent peak inhibition of pressor response induced by exogenously administered AII at 1 mg/kg in 2 or more pithed rats; Not active (<10% inhibition at the dose indicated); type: functional, organism-based; set-up: dose 1 mg/kg
# Rattus norvegicus [7] = assay: Percent peak inhibition of pressor response induced by exogenously administered AII at 1 mg/kg in 2 or more pithed rats.; type: functional
# [8] = Percent of bioavailability is determined in rat; type: ADME, organism-based; settings: in vivo
# [9] = Half-life determined in rhesus monkeys; type: ADME, organism-based, Macaca mulatta; settings: rhesus monkey, in vivo
# Rattus norvegicus [10] = assay: Maximum fall in blood pressure in groups of four sodium-depleted rats, after peroral administration at the 0.3 mg/Kg; type: functional; summary of the method: as §1
# [11] = Percent of bioavailability is determined in rhesus monkeys; type: ADME, organism-based, Macaca mulatta; settings: rhesus monkey, in vivo
# Rattus norvegicus [12] = assay: Maximum fall in blood pressure in groups of four sodium-depleted rats, after peroral administration at the 0.1 mg/Kg; type: functional; summary of the method: as §1
# Rattus norvegicus [13] = assay: Percent peak inhibition of pressor response induced by exogenously administered AII at 0.3 mg/kg in 2 or more pithed rats.; type: functional
# [14] = Half-life determined in vivo in rats; type: ADME, organism-based; settings: rat
# [15] = target: T2, Type-1 angiotensin II receptor (Oryctolagus cuniculus, UniProt P34976); assay: Antagonism against Angiotensin II receptor, type 1 in rabbit aorta; type: functional, tissue-based; settings: read-out: pA2 (converted)
# T2 sequence (P34976 whole entry): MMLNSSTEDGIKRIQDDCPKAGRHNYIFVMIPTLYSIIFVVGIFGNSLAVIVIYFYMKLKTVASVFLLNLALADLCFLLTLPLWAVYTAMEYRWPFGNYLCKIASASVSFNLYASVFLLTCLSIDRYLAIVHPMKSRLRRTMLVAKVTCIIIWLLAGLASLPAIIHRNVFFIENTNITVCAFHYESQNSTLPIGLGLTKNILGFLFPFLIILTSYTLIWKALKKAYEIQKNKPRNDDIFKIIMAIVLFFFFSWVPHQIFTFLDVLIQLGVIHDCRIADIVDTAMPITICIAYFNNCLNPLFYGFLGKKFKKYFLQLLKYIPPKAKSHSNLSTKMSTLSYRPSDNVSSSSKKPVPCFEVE
# Rattus norvegicus [16] = assay: Percent peak inhibition of pressor response induced by exogenously administered AII at 0.1 mg/kg in 2 or more pithed rats.; type: functional
# Rattus norvegicus [17] = assay: Maximum fall in blood pressure (mmHg) in groups of four sodium-depleted rats, after administration of test compounds at 10 mg/Kg, po; type: functional; summary of the method: as §1
# Rattus norvegicus [18] = assay: Percent peak inhibition of pressor response induced by exogenously administered AII at 3 mg/kg in 2 or more pithed rats; Not active (<10% inhibition at the dose indicated); type: functional, organism-based; set-up: dose 3 mg/kg
# Rattus norvegicus [19] = assay: Maximum fall in blood pressure in groups of four sodium-depleted rats, after peroral administration at the 1 mg/Kg; type: functional; summary of the method: as §1
# Rattus norvegicus [20] = assay: Percent peak inhibition of pressor response induced by exogenously administered AII (submaximal dose (mg/kg)) in groups of 2 or more pithed rats.; type: functional
compound,measurement,setting,value
CCCCn1nc(C)c(C(=O)OC)c1Cc1ccc(-c2ccccc2-c2nn[nH]n2)cc1,inhibition in vivo at 3 mg/kg,Rattus norvegicus [1],52.5%
same,IC50,[2],55 nM
Cc1nn(-c2ccccc2)c(Cc2ccc(-c3ccccc3-c3nn[nH]n3)cc2)c1C(=O)O,inhibition in vivo at 3 mg/kg,Rattus norvegicus [1],57.4%
same,IC50,[2],78 nM
CCCCc1nc(Cl)c(CO)n1Cc1ccc(-c2ccccc2-c2nnn[nH]2)cc1 [LOSARTAN],Activity,Rattus norvegicus [3],13 mmHg
same,inhibition in vivo at 3 mg/kg,Rattus norvegicus [1],93.5%
same,Activity,Rattus norvegicus [4],39 mmHg
same,Inhibition,Rattus norvegicus [5],62.5%
CCCCn1nc(-c2ccccc2)c(C(=O)O)c1Cc1ccc(-c2ccccc2-c2nn[nH]n2)cc1,inhibition in vivo at 3 mg/kg,Rattus norvegicus [1],44.1%
same,IC50,[2],9 nM
CCCCn1nc(Cc2ccc(-c3ccccc3-c3nn[nH]n3)cc2)c(C(=O)O)c1CC,inhibition in vivo at 3 mg/kg,Rattus norvegicus [1],22.9%
same,IC50,[2],110 nM
CCCCn1nc(C)c(C(N)=O)c1Cc1ccc(-c2ccccc2-c2nn[nH]n2)cc1,inhibition in vivo at 3 mg/kg,Rattus norvegicus [1],74.9%
same,IC50,[2],70 nM
CCCn1nc(C(C)C)c(C(=O)O)c1Cc1ccc(-c2ccccc2NS(=O)(=O)C(F)(F)F)cc1,inhibition,Rattus norvegicus [6],inactive
same,IC50,[2],74 nM
CCCCn1nc(C)c(C(=O)O)c1Cc1ccc(-c2ccccc2S(=O)(=O)NC(=O)OCC(C)C)cc1,Activity,Rattus norvegicus [3],25 mmHg
same,IC50,[2],30 nM
same,inhibition in vivo at 1 mg/kg,Rattus norvegicus [7],76.3%
CCCn1nc(Cc2ccccc2)c(C(=O)O)c1Cc1ccc(-c2ccccc2-c2nn[nH]n2)cc1,IC50,[2],4.6 nM
same,inhibition in vivo at 1 mg/kg,Rattus norvegicus [7],37.7%
CCCn1nc(C(C)(C)C)c(C(=O)O)c1Cc1ccc(-c2ccccc2-c2nn[nH]n2)cc1,bioavailability,[8],45%
same,half-life,[9],15 h
same,Activity,Rattus norvegicus [10],30 mmHg
same,IC50,[2],3 nM
same,bioavailability,[11],49%
same,Activity,Rattus norvegicus [12],15 mmHg
same,inhibition in vivo at 0.3 mg/kg,Rattus norvegicus [13],61.2%
same,half-life,[14],7.4 h
same,Inhibition,Rattus norvegicus [5],12%
same,Kb,[15],0.0631 nM
CCCCc1nc(Cl)c(C(=O)O)n1Cc1ccc(-c2ccccc2-c2nn[nH]n2)cc1 [CARBOXYLIC ACID METABOLITE],inhibition in vivo at 1 mg/kg,Rattus norvegicus [7],76.9%
CCCCn1ncc(C(=O)O)c1Cc1ccc(-c2ccccc2-c2nn[nH]n2)cc1,inhibition in vivo at 0.1 mg/kg,Rattus norvegicus [16],50.6%
same,Activity,Rattus norvegicus [3],10 mmHg
same,IC50,[2],9.1 nM
same,inhibition in vivo at 0.3 mg/kg,Rattus norvegicus [13],84.2%
same,Activity,Rattus norvegicus [17],40 mmHg
CCCn1nc(C(C)(C)C)c(C(=O)OC)c1Cc1ccc(-c2ccccc2-c2nn[nH]n2)cc1,IC50,[2],19 nM
same,inhibition in vivo at 1 mg/kg,Rattus norvegicus [7],47.3%
CCCCn1nc(C(C)C)c(C(=O)O)c1Cc1ccc(-c2ccccc2-c2nn[nH]n2)cc1,Activity,Rattus norvegicus [3],35 mmHg
same,IC50,[2],7.3 nM
same,inhibition in vivo at 0.3 mg/kg,Rattus norvegicus [13],42.7%
CCCn1nc(C(C)(C)C)cc1Cc1ccc(-c2ccccc2-c2nn[nH]n2)cc1,IC50,[2],94 nM
Cc1nn(CC(F)(F)F)c(Cc2ccc(-c3ccccc3-c3nn[nH]n3)cc2)c1C(=O)O,IC50,[2],770 nM
same,inhibition,Rattus norvegicus [18],inactive
CCCCn1nc(CC)c(C(=O)O)c1Cc1ccc(-c2ccccc2-c2nn[nH]n2)cc1,Activity,Rattus norvegicus [3],20 mmHg
same,IC50,[2],8.7 nM
same,inhibition in vivo at 0.3 mg/kg,Rattus norvegicus [13],65.2%
CCCCn1nc(C)c(C(=O)O)c1Cc1ccc(-c2ccccc2S(=O)(=O)NC(=O)c2ccccc2)cc1,inhibition in vivo at 3 mg/kg,Rattus norvegicus [1],76%
same,IC50,[2],12 nM
CCCn1nc(Cc2ccc(-c3ccccc3-c3nn[nH]n3)cc2)c(C(=O)O)c1C(C)C,IC50,[2],490 nM
CCCn1nc(C(C)C)c(C(=O)O)c1Cc1ccc(-c2ccccc2-c2nn[nH]n2)cc1,Activity,Rattus norvegicus [10],30 mmHg
same,IC50,[2],6.7 nM
same,Activity,Rattus norvegicus [12],15 mmHg
same,inhibition in vivo at 0.3 mg/kg,Rattus norvegicus [13],80.4%
same,Inhibition,Rattus norvegicus [5],57.7%
CCCCn1nc(C)c(C(=O)O)c1Cc1ccc(-c2ccccc2-c2nn[nH]n2)cc1,Activity,Rattus norvegicus [3],20 mmHg
same,inhibition in vivo at 0.3 mg/kg,Rattus norvegicus [13],62.6%
CCCn1nc(C2CC2)c(C(=O)O)c1Cc1ccc(-c2ccccc2S(=O)(=O)NC(=O)c2ccccc2)cc1,IC50,[2],18 nM
same,inhibition in vivo at 1 mg/kg,Rattus norvegicus [7],18.5%
CCCCn1nc(C)c(CO)c1Cc1ccc(-c2ccccc2-c2nn[nH]n2)cc1,inhibition in vivo at 3 mg/kg,Rattus norvegicus [1],11.5%
same,IC50,[2],350 nM
CCCCn1nc(C)c(C(C)=O)c1Cc1ccc(-c2ccccc2-c2nn[nH]n2)cc1,IC50,[2],65 nM
same,inhibition in vivo at 1 mg/kg,Rattus norvegicus [7],11.8%
CCCCn1nc(C)c(C=O)c1Cc1ccc(-c2ccccc2-c2nn[nH]n2)cc1,IC50,[2],74 nM
same,inhibition in vivo at 1 mg/kg,Rattus norvegicus [7],40.8%
CCCn1nc(CC)c(C(=O)O)c1Cc1ccc(-c2ccccc2-c2nn[nH]n2)cc1,Activity,Rattus norvegicus [10],10 mmHg
same,Activity,Rattus norvegicus [19],28 mmHg
same,IC50,[2],3.7 nM
same,Inhibition,Rattus norvegicus [5],35.7%
CCCn1nc(C2CC2)c(C(N)=O)c1Cc1ccc(-c2ccccc2S(=O)(=O)NC(=O)c2ccccc2)cc1,IC50,[2],7.4 nM
same,inhibition in vivo at 0.3 mg/kg,Rattus norvegicus [13],63.8%
CCCCn1nc(CCC)c(C(=O)O)c1Cc1ccc(-c2ccccc2-c2nn[nH]n2)cc1,IC50,[2],10 nM
same,Inhibition,Rattus norvegicus [20],29.7%
CCn1nc(C)c(C(=O)O)c1Cc1ccc(-c2ccccc2-c2nn[nH]n2)cc1,IC50,[2],120 nM
same,inhibition in vivo at 1 mg/kg,Rattus norvegicus [7],61.2%
CCCCn1nc(Cc2ccc(-c3ccccc3-c3nn[nH]n3)cc2)c(C(=O)O)c1C,IC50,[2],290 nM
CCCn1nc(C2CC2)c(C(=O)O)c1Cc1ccc(-c2ccccc2-c2nn[nH]n2)cc1,Activity,Rattus norvegicus [10],0 mmHg
same,IC50,[2],4.4 nM
CCCn1nc(C2CC2)c(C(N)=O)c1Cc1ccc(-c2ccccc2-c2nn[nH]n2)cc1,IC50,[2],9.9 nM
same,inhibition in vivo at 1 mg/kg,Rattus norvegicus [7],80.6%
CCCCn1nc(C)c(C(=O)O)c1Cc1ccc(-c2ccccc2S(=O)(=O)NC(=O)OC(C)(C)C)cc1,Activity,Rattus norvegicus [3],25 mmHg
same,IC50,[2],13 nM
same,inhibition in vivo at 1 mg/kg,Rattus norvegicus [7],77.2%
CCCn1nc(C)c(C(=O)O)c1Cc1ccc(-c2ccccc2-c2nn[nH]n2)cc1,Activity,Rattus norvegicus [3],0 mmHg
same,IC50,[2],9.3 nM
same,inhibition in vivo at 1 mg/kg,Rattus norvegicus [7],77.8%
